In assay [1] the target is Histamine H3 receptor (Rattus norvegicus) (UniProt Q9QYN8). Put plainly: (§1) In vitro antagonist potency at Histamine H3 receptor measured as K+-evoked [3H]histamine release from synaptosomes of rat cerebral cortex. The assay is classed as functional, subcellular. Particulars: Brain. The method in brief: (§2)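 Rat cerebral cortex synaptosomes; [³H]histamine release evoked by K⁺ depolarization; antagonist activity measured at least in triplicate, per Garbarg et al.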

Assay [2] addresses Histamine H3 receptor (Mus musculus) (UniProt P58406). Put plainly: In vivo antagonist activity at Histamine H3 receptor was screened by measuring the effect on brain histamine turnover after oral application to mice. In kind it is functional, organism-based. The method in brief: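 Swiss mice dosed orally; in vivo H3 antagonist activity tested at least in triplicate, per Garbarg et al.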

The target of assay [3] is Histamine H1 receptor (Cavia porcellus) (UniProt P31389). Put plainly: Compound was tested in vitro for its Histamine H1 receptor activity on guinea pig ileum. The assay is classed as functional, tissue-based.
Sequence of Histamine H1 receptor (Cavia porcellus) (P31389 whole entry): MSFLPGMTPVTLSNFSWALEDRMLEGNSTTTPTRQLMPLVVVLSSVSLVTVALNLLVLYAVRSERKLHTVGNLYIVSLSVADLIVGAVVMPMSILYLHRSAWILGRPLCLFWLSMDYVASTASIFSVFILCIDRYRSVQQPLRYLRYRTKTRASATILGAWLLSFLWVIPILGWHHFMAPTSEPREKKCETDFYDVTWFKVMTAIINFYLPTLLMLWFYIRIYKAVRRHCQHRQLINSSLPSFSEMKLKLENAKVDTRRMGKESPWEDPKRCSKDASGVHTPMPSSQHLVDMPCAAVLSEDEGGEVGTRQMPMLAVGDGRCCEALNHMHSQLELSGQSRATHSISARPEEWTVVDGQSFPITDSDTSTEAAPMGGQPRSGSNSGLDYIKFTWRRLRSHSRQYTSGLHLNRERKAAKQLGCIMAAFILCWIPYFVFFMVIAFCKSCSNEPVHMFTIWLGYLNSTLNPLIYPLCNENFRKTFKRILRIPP
For assay [4], the target named is Histamine H2 receptor (Cavia porcellus) (UniProt P47747). In words: Compound was tested in vitro for its Histamine H2 receptor activity on guinea pig atrium. In kind it is functional, tissue-based. The settings on record: Cardiac atrium.
Sequence of Histamine H2 receptor (Cavia porcellus) (P47747 whole entry): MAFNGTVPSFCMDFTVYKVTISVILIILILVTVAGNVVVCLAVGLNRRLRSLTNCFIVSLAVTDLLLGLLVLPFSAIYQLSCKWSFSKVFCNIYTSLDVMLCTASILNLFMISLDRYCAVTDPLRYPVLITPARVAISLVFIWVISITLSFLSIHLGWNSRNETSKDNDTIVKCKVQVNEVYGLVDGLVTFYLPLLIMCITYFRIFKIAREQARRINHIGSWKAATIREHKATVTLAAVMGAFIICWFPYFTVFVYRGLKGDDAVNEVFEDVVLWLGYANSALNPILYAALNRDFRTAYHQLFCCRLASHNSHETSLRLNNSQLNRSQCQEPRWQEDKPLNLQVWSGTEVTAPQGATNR
In assay [5] the target is Histamine H3 receptor (Rattus norvegicus, UniProt Q9QYN8). The assay is described as §1. In kind it is functional, subcellular, Brain. The method in brief:
as §2

In assay [6] the target is Histamine H1 receptor (Cavia porcellus) (UniProt P31389). Put plainly: Compound was tested in vitro for its Histamine H1 receptor activity on guinea pig ileum. In kind it is functional, tissue-based.

This is an account of results in ChEMBL document CHEMBL1131146, “4-Alkynylphenyl imidazolylpropyl ethers as selective histamine H3-receptor antagonists with high oral central nervous system activity” (J Med Chem, 1998).

One may read the ED50 as the dose at which the effect has come halfway, by size or by number of responders. Read a low ED50 as greater potency. Usually Ki stands for the dissociation constant of the complex between target and ligand, obtained from inhibition or displacement. Read a low Ki as tighter binding.

Sequence of Histamine H3 receptor (Q9QYN8 whole entry): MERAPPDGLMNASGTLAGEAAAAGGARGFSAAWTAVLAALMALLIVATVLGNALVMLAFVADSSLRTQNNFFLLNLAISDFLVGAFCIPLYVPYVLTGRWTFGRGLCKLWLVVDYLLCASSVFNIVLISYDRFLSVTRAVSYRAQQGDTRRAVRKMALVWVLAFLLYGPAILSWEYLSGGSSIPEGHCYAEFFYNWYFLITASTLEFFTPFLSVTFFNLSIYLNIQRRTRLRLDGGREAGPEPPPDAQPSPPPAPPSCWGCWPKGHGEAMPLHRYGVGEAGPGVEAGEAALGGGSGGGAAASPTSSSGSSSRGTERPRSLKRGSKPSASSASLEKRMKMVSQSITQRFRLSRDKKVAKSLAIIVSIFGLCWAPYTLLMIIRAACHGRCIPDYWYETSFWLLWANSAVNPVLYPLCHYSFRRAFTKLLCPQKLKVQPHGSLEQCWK
Sequence of Histamine H3 receptor (Rattus norvegicus) (Q9QYN8 whole entry): as above
Sequence of Histamine H3 receptor (Mus musculus) (P58406 whole entry): as the sequence (Q9QYN8 whole entry) above, with T15A, A286T, A290G, R387H, I389V counted along it

Turning to `CC#Cc1ccc(OCCCc2c[nH]cn2)cc1`, the -Log K in assay [1] is 8.1; in assay [3], less than 5; in assay [4], less than 4.7. In addition, the ED50 in assay [2] worked out at 1.3 mg/kg. The affinity in assay [5] corresponds to a Ki of 7.5 nM.

Molecule `CCCC#Cc1ccc(OCCCc2cnc[nH]2)cc1` had a Ki in assay [5] of 140 nM.

For the molecule `CC(C)(C)C#Cc1ccc(OCCCc2cnc[nH]2)cc1`, the inhibitory constant (Ki) in assay [5] came out at 123 nM.

Take `CCCC#Cc1ccc(OCCCc2c[nH]cn2)cc1`: the -Log K was 6.9 in assay [1], less than 5.9 in assay [3] and less than 4.7 in assay [4]. For the same molecule, the ED50 in assay [2] came to 2.2 mg/kg.

With `CC(C)(C)C#Cc1ccc(OCCCc2c[nH]cn2)cc1`, the -Log K in assay [1] was 6.9; in assay [3], less than 5.6; in assay [4], less than 4.6. This molecule registered a 50% effective dose (ED50) in assay [2] of 2.2 mg/kg.

In turn, `C#Cc1ccc(OCCCc2cnc[nH]2)cc1` had a Ki in assay [5] of 2.3 nM.

For the molecule `C[Si](C)(C)C#Cc1ccc(OCCCc2c[nH]cn2)cc1`, the -Log K in assay [1] is 7.4; in assay [4], less than 4.6; in assay [6] it was less than 5. In assay [2], this molecule displayed a median effective dose (ED50) of 1.1 mg/kg. The molecule also gave a Ki in assay [5] of 36 nM.

Turning to `C#Cc1ccc(OCCCc2c[nH]cn2)cc1`, the values for the -Log K in assay [1], in assay [4] and in assay [6] were 8.6, less than 4.8 and less than 5.5, respectively. It took a dose of 0.12 mg/kg to reach the 50% effect level in assay [2] (ED50).
